In ChEMBL document CHEMBL1926548, “Synthesis and study of new paramagnetic resveratrol analogues” (Bioorg Med Chem, 2011):
The source made the active and inactive calls. No cut-off for these calls is given here.

Legend:
RAW264.7 [1] = experiment: Antiinflammatory activity in mouse RAW264.7 cells assessed as inhibition of LPS-induced nitrite production after 24 hrs by Griess method; format: functional, cell-based
Method in brief: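 Seeding, medium, overnight culture and treatment as for ROS: LPS 100 ng/mL plus compound at 12.5–100 µM for 24 h. Culture medium mixed with an equal volume of Griess reagent (1% sulphanilamide, 0.1% naphthylethylenediamide, 5% phosphoric acid). Absorbance read at 550 nm and expressed as % of LPS-only mean. n = 6, three repeats.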

RAW264.7 [2] = experiment: Antiinflammatory activity in mouse RAW264.7 cells assessed as inhibition of LPS-induced ROS production after 24 hrs using DCFH-DA by fluorescent microplate reader; format: functional, cell-based
Method in brief: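 Cells seeded 5*10^4/well and kept overnight at 37 °C, 5% CO2 in DMEM with 10% heat-inactivated FCS and L-glutamine. Fresh medium, then LPS (E. coli 0127:B8, 100 ng/mL) with or without compound (12.5–100 µM) for 24 h. C400 (2 µg/mL) added for a further 2 h. Fluorescence read at ex 485/em 555 nm. Reported as % of LPS-only mean. n = 6, three repeats.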

[3] = Antioxidant activity in ethyl alcohol assessed as trolox equivalents of ABTS radical scavenging activity after 6 mins by TEAC assay; format: functional
Method in brief: (§1)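 ABTS (7 mM in water) reacted with 2.45 mM persulfate (final) for 12–16 h in the dark at room temperature. Diluted in ethanol or 0.05 M PBS pH 7.4 to A734 0.70 ± 0.02. Compound added at 2.5–12.5 µM, read at 734 nm after 6 min at 25 °C. TEAC = slope of % inhibition vs concentration divided by Trolox slope. Three independent experiments.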

RAW264.7 [4] = experiment: Antiinflammatory activity in mouse RAW264.7 cells assessed as inhibition of LPS-induced TNF-alpha production at 50 uM after 1.5 hrs by ELISA; format: functional, cell-based
Method in brief: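 Cells seeded 2*10^5/well and cultured overnight as above. Fresh medium, then LPS (100 ng/mL) alone or with compound for 1.5 h. TNFα in medium measured with a mouse TNFα ELISA kit, read at 450 nm. Reported as % of LPS-only mean. n = 3, three repeats. Groups compared at p<0.05.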

[5] = Antioxidant activity in 0.05 M phosphate buffered saline assessed as trolox equivalents of ABTS radical scavenging activity after 6 mins by TEAC assay; format: functional; method in brief: as §1

Structure (SMILES)	inhibition (RAW264.7 [1])	inhibition (RAW264.7 [2])	Ratio [3]	inhibition (RAW264.7 [4])	Ratio [5]
COc1cc(/C=C/C2=CC(C)(C)N([O])C(C)(C)C2)cc(OC)c1	Dose-dependent effect	Dose-dependent effect	0.2	–	–
CC1(C)C(c2ccc(O)cc2)=C(c2cc(O)cc(O)c2)C(C)(C)N1[O]	Dose-dependent effect	Dose-dependent effect	1.02	inactive	–
COc1cc(/C=C/C2=CC(C)(C)N(O)C(C)(C)C2)cc(OC)c1	–	–	–	–	0.28
CC1(C)c2ccc(/C=C/c3cc(O)cc(O)c3)cc2C(C)(C)N1O	–	–	–	–	0.67
CC1(C)C=C(/C=C/c2cc(O)cc(O)c2)CC(C)(C)N1O	–	–	–	–	0.62
COc1cc(OC)cc(C2=C(c3cc(OC)cc(OC)c3)C(C)(C)NC2(C)C)c1	Dose-dependent effect	Dose-dependent effect	–	Active	–
CC1(C)c2ccc(/C=C/c3cc(O)cc(O)c3)cc2C(C)(C)N1[O]	Dose-dependent effect	Dose-dependent effect	0.98	Active	–
Oc1ccc(/C=C/c2cc(O)cc(O)c2)cc1	Dose-dependent effect	Dose-dependent effect	1	Active	1.3
COc1ccc(/C=C/c2cc(OC)cc(OC)c2)cc1	–	–	0.04	–	–
CC1(C)C=C(/C=C/C2=CC(C)(C)N([O])C(C)(C)C2)CC(C)(C)N1[O]	Dose-dependent effect	Dose-dependent effect	0.22	Active	–
CC1(C)C=C(/C=C/c2cc(O)cc(O)c2)CC(C)(C)N1[O]	Dose-dependent effect	Dose-dependent effect	0.92	Active	–
COc1cc(/C=C/C2=CC(C)(C)NC(C)(C)C2)cc(OC)c1	Dose-dependent effect	Dose-dependent effect	0.32	Active	0.02
CC1(C)C=C(/C=C/C2=CC(C)(C)N(O)C(C)(C)C2)CC(C)(C)N1O	–	–	–	–	0.37
